Test results published in ChEMBL document CHEMBL1124362, “Synthesis of methotrexate-antibody conjugates by regiospecific coupling and assessment of drug and antitumor activities” (J Med Chem, 1989).
≈ marks a conversion by molar mass, not a printed value.

Tests used:
Dihydrofolate reductase = molecular target: T1, Dihydrofolate reductase (Bos taurus, UniProt P00376); test: Concentration required for inhibition of beef liver dihydrofolate reductase
T1 sequence (P00376 whole entry): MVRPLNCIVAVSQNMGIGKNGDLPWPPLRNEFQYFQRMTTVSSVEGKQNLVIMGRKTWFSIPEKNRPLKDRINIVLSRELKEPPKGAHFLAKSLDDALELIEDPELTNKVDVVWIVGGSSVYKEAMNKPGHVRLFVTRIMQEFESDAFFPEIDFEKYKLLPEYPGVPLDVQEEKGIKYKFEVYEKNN

CAKI-1 [1] = test: Inhibition of colony formation of Caki-1 cells by MTX; type: functional, cell-based; details: Homo sapiens
How it was run: (§1)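 Single-cell suspensions (>99% trypan blue-excluding) of M21 melanoma or Caki-1 renal carcinoma cells, 1 × 10⁶ cells/mL in McCoy's medium with 15% dialyzed FCS, exposed 6 h at 37 °C to agent, washed three times, plated in 0.3% agar over 0.5% agar base (10⁴ cells/plate). Incubated at 37 °C, 5% CO₂. Colonies >30 cells counted visually at 14 days, three plates per concentration.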

CAKI-1 [2] = test: Inhibition of colony formation of Caki-1 cells by amide-linked conjugate (regiospecific coupling) of MTX and Dal K-20; type: functional, cell-based; details: Homo sapiens; how it was run: as §1
CAKI-1 [3] = test: Inhibition of colony formation of Caki-1 cells by amide-linked conjugate of MTX and Dal K-20; type: functional, cell-based; details: Homo sapiens; how it was run: as §1
CAKI-1 [4] = test: Inhibition of colony formation of Caki-1 cells by hydrazone-linked conjugate (regiospecific coupling) of MTX and Dal K-20; type: functional, cell-based; details: Homo sapiens; how it was run: as §1
CAKI-1 [5] = test: Inhibition of colony formation of Caki-1 cells by hydrazone-linked conjugate of MTX and Dal K-20; type: functional, cell-based; details: Homo sapiens; how it was run: as §1
M21 [6] = test: Colony count at 15 ug/mL of amide-linked conjugate of MTX and Dal K-20 in melanoma M21 cells; details: Homo sapiens
M21 [7] = test: Colony count at 10 ug/mL of amide-linked conjugate of MTX and Dal K-20 in melanoma M21 cells; details: Homo sapiens
M21 [8] = test: Colony count at 20 ug/mL of amide-linked conjugate of MTX and Dal K-20 in melanoma M21 cells; details: Homo sapiens
M21 [9] = test: Colony count at 20 ug/mL of hydrazone-linked conjugate of MTX and Dal K-20 in melanoma M21 cells; details: Homo sapiens
M21 [10] = test: Colony count at 10 ug/mL of hydrazone-linked conjugate of MTX and Dal K-20 in melanoma M21 cells; details: Homo sapiens
M21 [11] = test: Colony count at 15 ug/mL of hydrazone-linked conjugate of MTX and Dal K-20 in melanoma M21 cells; details: Homo sapiens
M21 [12] = test: Colony count at 15 ug/mL of amide-linked conjugate (regiospecific coupling) of MTX and Dal K-20 in melanoma M21 cells; details: Homo sapiens
M21 [13] = test: Colony count at 20 ug/mL of amide-linked conjugate (regiospecific coupling) of MTX and Dal K-20 in melanoma M21 cells; details: Homo sapiens
M21 [14] = test: Colony count at 10 ug/mL of amide-linked conjugate (regiospecific coupling) of MTX and Dal K-20 in melanoma M21 cells; details: Homo sapiens
M21 [15] = test: Colony count at 15 ug/mL of hydrazone-linked conjugate (regiospecific coupling) of MTX and Dal K-20 in melanoma M21 cells; details: Homo sapiens
M21 [16] = test: Colony count at 20 ug/mL of hydrazone-linked conjugate (regiospecific coupling) of MTX and Dal K-20 in melanoma M21 cells; details: Homo sapiens
M21 [17] = test: Colony count at 10 ug/mL of hydrazone-linked conjugate (regiospecific coupling) of MTX and Dal K-20 in melanoma M21 cells; details: Homo sapiens

CN(Cc1cnc2nc(N)nc(N)c2n1)c1ccc(C(=O)NC(CCC(=O)NN)C(=O)O)cc1 (stereo unspecified)
IC50 (Dihydrofolate reductase): 30.7 µM

COC(=O)CCC(NC(=O)c1ccc(N(C)Cc2cnc3nc(N)nc(N)c3n2)cc1)C(=O)O (stereo unspecified)
IC50 (Dihydrofolate reductase): 25.4 µM

CN(Cc1cnc2nc(N)nc(N)c2n1)c1ccc(C(=O)N[C@@H](CCC(=O)O)C(=O)O)cc1 [METHOTREXATE]
IC50 (CAKI-1 [1]): 25 µg/mL (≈ 55 µM) | IC50 (CAKI-1 [2]): 3.3 µg/mL (≈ 7.26 µM) | IC50 (CAKI-1 [3]): 4.5 µg/mL (≈ 9.9 µM) | IC50 (CAKI-1 [4]): 3 µg/mL (≈ 6.6 µM) | IC50 (CAKI-1 [5]): 3.4 µg/mL (≈ 7.48 µM) | colony count (M21 [6]): 117 colonies/plate | colony count (M21 [7]): 109 colonies/plate | colony count (M21 [8]): 119 colonies/plate | colony count (M21 [9]): 108 colonies/plate | colony count (M21 [10]): 112 colonies/plate | colony count (M21 [11]): 109 colonies/plate | colony count (M21 [12]): 118 colonies/plate | colony count (M21 [13]): 112 colonies/plate | colony count (M21 [14]): 115 colonies/plate | colony count (M21 [15]): 121 colonies/plate | colony count (M21 [16]): 115 colonies/plate | colony count (M21 [17]): 120 colonies/plate

CN(Cc1cnc2nc(N)nc(N)c2n1)c1ccc(C(=O)NC(CCC(=O)NN)C(=O)OC(C)(C)C)cc1 (stereo unspecified)
IC50 (Dihydrofolate reductase): 41.2 µM

CN(Cc1cnc2nc(N)nc(N)c2n1)c1ccc(C(=O)NC(CCC(=O)NN)C(=O)NN)cc1 (stereo unspecified)
IC50 (Dihydrofolate reductase): 37.9 µM
